E-selectin induc = E-selectin induction in HUVECs, primary screen, imaging, HUVEC, immunofluorescence imaging, single point | 0.37% of 260,000 active | activation, % at 7.58 µM | normalized: neutral wells 0, TNF-alpha wells 100 | P16581;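 active = mean E-selectin-positive cell signal at least 10% of the positive control, reached in at least 60% of replicates, without over 20% cell loss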
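Material: HUVEC primary endothelial cells; Amount: 3,000 cells per well; Dosing: single concentration; Medium: EGM-2 growth medium on 0.1% gelatin-coated wells; Read-out basis: percent E-selectin-positive cells; Signal: immunofluorescence imaging; Control set: TNF-alpha, DMSO.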
S100A4 inh HTS = inhibitors of S100A4-myosin IIA peptide binding, primary screen, biochemical, fluorescence polarization, TAMRA-MyoIIA peptide | AID 652163, 2013 | 0.14% of 360,000 active | Protein S100-A4 (Homo sapiens), P26447 | inhibition, % at 10.7 µM;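 active = mean inhibition of at least 70% across replicates, with every replicate also reaching that level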
Target sequence (P26447 whole entry, looked up): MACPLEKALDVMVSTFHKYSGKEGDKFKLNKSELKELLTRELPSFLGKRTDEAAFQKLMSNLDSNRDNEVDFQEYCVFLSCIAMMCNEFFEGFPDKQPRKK
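incubation = readout 5 min after mixing, signal stable up to 60 min | system = S100A4 monomer protein | buffer or medium = HEPES pH 7.2 with CaCl2, KCl, NaCl, DTT, Triton | benchmarks = neutral control DMSO, positive control TFP | also added = fluorescent myosin IIA peptide, 5 nM | compound dosing = one concentration per compound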
DENV2 CPE = inhibitors of DENV2 cytopathic effect, primary screen, cell-based, plate reader, single concentration; DENV2-infected cells, cytopathic effect rescue; CPE inhibition, % at 9.99 µM; 1.7% of 350,000 active; AID 651640, 2012; in the data active = CPE inhibition above about 20%, passing the limit was not always enough; tested in BHK-21 cells;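 note: 0% = median of neutral control wells and 100% = median of positive control wells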
Xi reactivation = activators of inactive X chromosome reactivation, primary screen, imaging, XiGFP fibroblasts, GFP high-content imaging, set 2. activation, % at 7.58 µM. XiGFP mouse fibroblasts, % GFP-positive cells imaging, 3 d; cells co-treated with 5-aza-dC sensitizer; scaled so ellipticine positive control = 100%. 0.055% of 360,000 active;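 active = mean normalized replicate activation at least 10% and every replicate at or above 10%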;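 note: 0% = median of on-plate neutral control wells and 100% = ellipticine 6 µM median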
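System: 68-5-11 XiGFP fibroblast line; Timing: 3 days compound exposure; Compound dosing: one concentration, pinned; Benchmarks: positive control ellipticine, 6 µM final; Buffer or medium: DMEM containing 5-aza-dC.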
* hit, by the source's call. Hits are enriched below; roughly 2% of the tested compounds scored in any of these assays.

How did COc1ccc([C@H]2C(C(=O)O)=C[C@@H](C(C)(C)C)N2S(=O)(=O)c2ccccc2)cc1 do in these assays?
E-selectin induc: 0; S100A4 inh HTS: 0; DENV2 CPE: 83*; Xi reactivation: 0

Results for Cc1ccc(S(=O)(=O)c2c(C)nn(-c3ccccc3)c2OC(=O)c2ccco2)cc1 ?
S100A4 inh HTS: 0; DENV2 CPE: -2; Xi reactivation: 0

What do the screens show for `C[C@@H]1CN([C@@H](C)CO)C(=O)Cc2cc(NC(=O)CCCCCC(=O)Nc3ccccc3N)ccc2O[C@@H]1CN(C)Cc1ccc2c(c1)OCO2`?
E-selectin induc: -3; S100A4 inh HTS: -2; DENV2 CPE: 60*; Xi reactivation: -1

What do the screens show for `CCC(=O)N1C[C@H]2[C@@H](c3ccccc31)[C@@H](CO)N2Cc1ccccc1OC`?
E-selectin induc: 0; S100A4 inh HTS: 56; DENV2 CPE: -3; Xi reactivation: 0

What do the screens show for `CC1(c2ccc3ccccc3c2)CCC(=O)O1` (stereo not drawn)?
E-selectin induc: 0; S100A4 inh HTS: -1; DENV2 CPE: 22*; Xi reactivation: 0

How did CCN(C[C@H]1[C@H](c2ccccc2)[C@@H](CO)N1CC1CC1)C(=O)c1ccccn1 do in these assays?
E-selectin induc: 0; S100A4 inh HTS: -9; DENV2 CPE: 21*; Xi reactivation: 0

Results for COC(=O)Cn1c(C(=O)N(C)C)cc2c1C[C@H]1CN(C(=O)c3ccccc3)[C@@](Cc3ccc(F)cc3)(C(=O)OC)[C@@H]21 ?
E-selectin induc: 0; S100A4 inh HTS: -2; DENV2 CPE: 63*; Xi reactivation: 0

What do the screens show for `CCOC(=O)Nc1ccc2c(COC(=O)CN(C)S(=O)(=O)c3ccc(C)cc3)cc(=O)oc2c1`?
E-selectin induc: 0; S100A4 inh HTS: -1; DENV2 CPE: 1; Xi reactivation: 0

What do the screens show for `COc1ccc(OC)c(-c2nnc3n2N=C(c2ccc(OC(F)F)c(OCC4CC4)c2)CS3)c1`?
E-selectin induc: 2; S100A4 inh HTS: -4; DENV2 CPE: -9; Xi reactivation: 1

What do the screens show for `C/C=C/c1ccc([C@H]2[C@@H](CO)N(C(C)=O)[C@H]2CNC(=O)c2ccccc2)cc1`?
E-selectin induc: 0; S100A4 inh HTS: -3; DENV2 CPE: 24*; Xi reactivation: 0

How did Cc1ccc(S(=O)(=O)N(C)C[C@@H]2Oc3ccc(NC(=O)Cc4ccccc4)cc3C(=O)N([C@H](C)CO)C[C@H]2C)cc1 do in these assays?
E-selectin induc: 0; S100A4 inh HTS: 0; DENV2 CPE: 4; Xi reactivation: 0

What do the screens show for `CCN1C(=NCCCCO)N[C@@H](c2cccc(C(F)(F)F)c2)C(C(=O)OC)=C1C`?
E-selectin induc: 0; S100A4 inh HTS: 0; DENV2 CPE: 33*; Xi reactivation: 0

What do the screens show for `CCc1nc(SCc2ccc(Cl)cc2)n[nH]1`?
E-selectin induc: 1; S100A4 inh HTS: -4; DENV2 CPE: 1; Xi reactivation: 0

Results for O=C(Nc1ccccc1N1CCCC1)C1CCN(C(=O)c2ccc(F)cc2)CC1 ?
S100A4 inh HTS: 0; DENV2 CPE: 1; Xi reactivation: 1

How did COc1cc(C(=O)OCCn2c(=O)c3c(ncn3CCN(C)C)n(C)c2=O)cc(OC)c1OC do in these assays?
S100A4 inh HTS: 1; DENV2 CPE: 25*; Xi reactivation: 0

Results for C[C@@H]1CN([C@H](C)CO)C(=O)Cc2cc(NS(=O)(=O)c3ccc(F)cc3)ccc2O[C@@H]1CN(C)Cc1ccc(C(=O)Nc2ccccc2N)cc1 ?
E-selectin induc: 2; S100A4 inh HTS: 6; DENV2 CPE: 13; Xi reactivation: 0

How did CNC[C@H]1Oc2ccc(NS(=O)(=O)c3ccc(OC)cc3)cc2CC(=O)N([C@@H](C)CO)C[C@H]1C do in these assays?
E-selectin induc: -2; S100A4 inh HTS: 51; DENV2 CPE: 3; Xi reactivation: 0

Bioassay records from PubChem BioAssay.
